According to ChEMBL document CHEMBL4316598, “Synthesis, antiproliferative and apoptosis induction potential activities of novel bis(indolyl)hydrazide-hydrazone derivatives” (Bioorg Med Chem, 2019):
Active and inactive are the calls of the source. The calls are words filed in the database; no cut-off is given here.

What was measured:
HeLa [1] = assay: Induction of cell cycle arrest in human HeLa cells at 1 uM after 16 hrs by propidium iodide/RNase A staining based FACS analysis; type: functional
In short: (§1)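 Cells were seeded at 1 million cells/mL in 24-well plates and grown to 70% confluence. They were exposed at 1 µM for 16 h, washed in cold PBS, fixed in absolute ethanol and stored at −20 °C. Staining was with RNase A (20 µg/mL final) and PI (50 µg/mL final) for 30 min at 37 °C in the dark. Results are given as the percentage of cells in each cell-cycle phase by FACS.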

HeLa [2] = assay: Induction of apoptosis in human HeLa cells assessed as necrotic cells at 1 uM after 16 hrs by annexin-V FITC/propidium iodide staining based flow cytometric analysis relative to control; type: functional
In short: (§2)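 Cells were grown in DMEM with 10% heat-inactivated FBS at 37 °C and 5% CO₂, then plated at 500,000 cells/well in 24-well plates. They were treated from a DMSO stock (DMSO ≤0.1%) for 8, 12 or 16 h. After a PBS wash, cells were resuspended in binding buffer (10 mM HEPES pH 7.4, 2.5 mM CaCl₂, 140 mM NaCl, 0.1% BSA), stained 40 min with FITC-annexin V, then with PI, and run on the flow cytometer immediately. Values are the mean of three independent experiments.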

HeLa [3] = assay: Induction of apoptosis in human HeLa cells assessed as early apoptotic cells at 1 uM after 8 hrs by annexin-V FITC/propidium iodide staining based flow cytometric analysis relative to control; type: functional; in short: as §2
MCF7 [4] = assay: Induction of apoptosis in human MCF7 cells assessed as necrotic cells at 1 uM after 16 hrs by annexin-V FITC/propidium iodide staining based flow cytometric analysis relative to control; type: functional; in short: as §2
MCF7 [5] = assay: Induction of cell cycle arrest in human MCF7 cells at 1 uM after 16 hrs by propidium iodide/RNase A staining based FACS analysis; type: functional; in short: as §1
[6] = molecular target: Mitogen-activated protein kinase; ERK1/ERK2 (Homo sapiens) (UniProt P27361+P28482); assay: Activation of ERK1/2 phosphorylation in human MCF7 cells assessed as increase in ratio of phosphorylated ERK1/2 to total ERK1/2 level at 5 uM by ELISA; type: cell-based
In short: (§3)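 Cell-based ELISA: HeLa or MCF-7 cells (20×10^3/well) grown overnight at 37 °C, 5% CO2, treated with 5 μM, then fixed and blocked. Probed with rabbit anti-total and anti-phospho P38, JNK or ERK1/2 (1:100), then HRP anti-rabbit IgG. Result is the phospho/total ratio; inhibitor arms use […], […] or SP600125. n=3.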

HeLa [7] = assay: Induction of ROS generation in human HeLa cells at 5 uM after 4 to 8 hrs in presence of NAC by DCFH-DA staining-based fluorescence spectrophotometric analysis; type: functional, cell-based
In short: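 DCFH-DA ROS: HeLa or MCF-7 cells at 2×10^6/well cultured 12 h, treated 4 or 8 h; t-BHP (10 μM) is the positive control. DCFH-DA 10 μM added for 10 min at 37 °C, cells washed twice with PBS. Fluorescence read at ex 485/em 520 nm. For the NAC arm, NAC (5 mM) is added to the medium before treatment.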

MCF7 [8] = assay: Induction of apoptosis in human MCF7 cells assessed as change in Bcl-2 level at 1 to 3 uM after 24 hrs by Western blot analysis; type: functional, cell-based
In short: (§4)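 Cells were treated at 1, 3 and 5 µM for 24 h at 37 °C. Lysis was in ice-cold Triton X-100 buffer with protease and phosphatase inhibitors; nuclear proteins were extracted separately. Protein was quantified by BCA. Lysates were separated by electrophoresis, transferred to nitrocellulose and blocked in non-fat milk for 1 h. Primary antibody was applied overnight at 4 °C and secondary for 1 h at 28 °C. Detection was by enhanced chemiluminescence.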

HeLa [9] = assay: Induction of apoptosis in human HeLa cells assessed as necrotic cells at 1 uM after 8 hrs by annexin-V FITC/propidium iodide staining based flow cytometric analysis relative to control; type: functional; in short: as §2
MCF7 [10] = assay: Induction of ERK/MAPK signal transduction pathway in human MCF7 cells assessed as increase in p21 level; type: cell-based
[11] = molecular target: c-Jun N-terminal kinase, JNK (Homo sapiens) (UniProt P45983+P53779+P45984); assay: Activation of JNK phosphorylation in human HeLa cells assessed as increase in ratio of phosphorylated JNK to total JNK level at 5 uM by ELISA; type: cell-based; in short: as §3
MCF7 [12] = assay: Induction of apoptosis in human MCF7 cells assessed as up-regulation of acetylated p53 level at 5 uM after 24 hrs by sandwich ELISA; type: functional, cell-based
In short: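 Cells were treated at 5 µM for 12, 24 and 48 h. Lysis was in ice-cold lysis buffer with 1 mM PMSF (5 min on ice), followed by three freeze-thaw cycles and a 10 min spin at 4 °C. Acetylated and total p53 were measured in the supernatant by kit sandwich ELISA, read at 450 nm. The control index is sample absorbance divided by that of untreated cells at the same time. Values are mean ± SD of triplicate experiments.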

MCF7 [13] = assay: Induction of caspase-dependent apoptosis in human MCF7 cells assessed as activation of caspase-9 at 1 to 3 uM after 24 hrs by Western blot analysis; type: functional, cell-based; in short: as §4
Detroit 562 = assay: Cytotoxicity against human Detroit 562 cells assessed as reduction in cell viability after 4 hrs by MTT assay; type: functional, cell-based
MCF7 [14] = assay: Induction of apoptosis in human MCF7 cells assessed as viable cells at 1 uM after 16 hrs by annexin-V FITC/propidium iodide staining based flow cytometric analysis relative to control; type: functional; conditions: MCF7, 16 h, read-out: Activity; in short: as §2
MCF7 [15] = assay: Effect on mitochondrial membrane potential in human MCF7 cells assessed as shift change at 5 uM after 2 hrs by Rhodamine 123 dye-based fluorescence assay; type: functional, cell-based
In short: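 Mitochondrial potential: HeLa or MCF-7 cells treated with 5 µM (final) for 1, 2, 4 and 8 h. Rhodamine 123 added, cells incubated 30 min at 37 °C, washed with PBS, and analysed by flow cytometry. Fluorescence histogram shift is compared with control.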

MCF7 [16] = assay: Induction of nitric oxide production in human MCF7 cells at 1 uM measured over 8 hrs by Griess reaction based assay relative to control; type: functional
In short: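 Cells seeded at 2×10^6 cells/well for 12 h, then exposed to 1, 5 and 10 μM compound for 8 h at 37 °C. Culture supernatant mixed with Griess reagent (0.002% N-1-naphthyl-ethylenediamine dihydrochloride, 0.5% sulfanilic acid, 14% glacial acetic acid). Nitrite read by absorbance at 550 nm and compared with vehicle group.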

[17] = Cytotoxicity against HEK293 cells assessed as cell viability at 200 uM after 4 hrs by MTT assay relative to control; type: cell-based; conditions: human, read-out: Activity
In short: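 MTT: 10,000–20,000 cells/well attached for 16 h, then washed twice with serum-free RPMI. Treated with 1–200 µM for 4 h, 3 parallel runs per concentration. MTT added for 2 h; medium partly removed and isopropanol added. A590 read. Viability = (A treated − A doxorubicin)/(A medium − A doxorubicin)×100. Mean of three experiments, triplicate wells each.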

MCF7 [18] = assay: Induction of apoptosis in human MCF7 cells assessed as early apoptotic cells at 1 uM after 16 hrs by annexin-V FITC/propidium iodide staining based flow cytometric analysis relative to control; type: functional; in short: as §2

Sequence of Mitogen-activated protein kinase; ERK1/ERK2 (Homo sapiens) (P27361 whole entry, looked up): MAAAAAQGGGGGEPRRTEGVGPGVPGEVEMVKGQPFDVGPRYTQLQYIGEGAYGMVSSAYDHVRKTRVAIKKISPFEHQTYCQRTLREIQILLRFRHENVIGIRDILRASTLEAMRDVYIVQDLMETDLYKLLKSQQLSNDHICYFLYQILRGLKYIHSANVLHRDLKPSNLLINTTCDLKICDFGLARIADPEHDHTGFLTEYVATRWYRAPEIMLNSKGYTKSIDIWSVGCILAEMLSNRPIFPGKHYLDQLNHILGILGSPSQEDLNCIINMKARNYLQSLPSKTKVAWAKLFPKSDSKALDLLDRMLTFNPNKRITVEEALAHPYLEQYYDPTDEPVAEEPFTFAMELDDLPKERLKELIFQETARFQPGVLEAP
Sequence of Mitogen-activated protein kinase; ERK1/ERK2 (Homo sapiens) (P28482 whole entry, looked up): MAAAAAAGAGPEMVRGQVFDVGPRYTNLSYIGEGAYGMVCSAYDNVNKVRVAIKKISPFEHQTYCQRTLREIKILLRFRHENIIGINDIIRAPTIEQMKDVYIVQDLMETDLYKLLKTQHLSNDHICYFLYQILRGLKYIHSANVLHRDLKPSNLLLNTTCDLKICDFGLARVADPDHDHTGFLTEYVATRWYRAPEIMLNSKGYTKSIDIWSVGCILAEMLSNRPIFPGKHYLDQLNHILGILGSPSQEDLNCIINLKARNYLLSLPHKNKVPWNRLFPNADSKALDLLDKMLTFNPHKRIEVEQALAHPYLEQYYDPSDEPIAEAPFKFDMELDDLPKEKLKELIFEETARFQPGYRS

For `Cn1cc(/C=N\NC(=O)c2cn(C)c3ccc(Br)cc23)c2ccccc21`, the Activity (HeLa [1]) was “inactive”, the Activity (HeLa [2]) was 1.77% and the Activity (HeLa [3]) was 19.15%. The Activity (MCF7 [4]) was 4.71%, the Activity (MCF7 [5]) was “inactive” and the Activity [6] was “Active”. The Activity (HeLa [7]) was “inactive”, the Activity (MCF7 [8]) was “inactive” and the Activity (HeLa [9]) was 0.57%. The Activity (MCF7 [10]) was “Active”, the Activity [11] was “Active” and the Activity (MCF7 [12]) was “Active”. The Activity (MCF7 [13]) was “inactive”, the Activity (Detroit 562) was “Dose-dependent effect” and the IC50 (Detroit 562; Detroit 562, 4 h) was 22.7 µM. The viability at 1 µM (MCF7 [14]) was 20.4%, the Activity (MCF7 [15]) was “Active” and the Activity (MCF7 [16]) was 32.1%. For the same compound, the viability at 4 h, 200 µM [17] was 95% and the Activity (MCF7 [18]) was 16.41%.
